Source: BindingDB's records for doi:10.1021/jm301749y (University of North Carolina at Chapel Hill, 2013)
pIC50: −log10 of the molar value.

Target: T1, C-C chemokine receptor type 4 (Homo sapiens, UniProt P51679)
T1 sequence (P51679 whole entry): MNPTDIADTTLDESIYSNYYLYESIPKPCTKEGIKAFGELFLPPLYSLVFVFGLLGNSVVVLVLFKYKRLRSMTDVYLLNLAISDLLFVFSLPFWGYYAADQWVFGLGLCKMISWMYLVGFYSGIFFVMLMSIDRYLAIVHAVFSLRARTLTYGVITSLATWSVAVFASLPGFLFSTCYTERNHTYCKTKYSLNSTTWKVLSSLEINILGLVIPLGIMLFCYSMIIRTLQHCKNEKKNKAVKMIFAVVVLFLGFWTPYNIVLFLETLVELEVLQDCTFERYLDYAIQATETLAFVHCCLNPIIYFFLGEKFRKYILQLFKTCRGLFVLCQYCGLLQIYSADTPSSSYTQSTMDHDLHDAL
Experiment: Inverse agonist activity at CCR4 in human HTLA cells assessed as depression of basal activity incubated for 20 mins by beta arrestin-recruitment mediated luciferase reporter gene assay in absence of CCL22
How it was run: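 Transfected HTLA β-arrestin2-TEV/tTA-luciferase cells expressing CCR4, in serum-free DMEM, treated with compound dilutions in HBSS/20 mM HEPES pH 7.4 without CCL22 agonist; luciferase luminescence read on day 4; basal signal depression plotted as concentration-response curves.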

CCC(C)n1ncn(-c2ccc(N3CCN(c4ccc(OC[C@H]5CO[C@](Cn6cncn6)(c6ccc(Cl)cc6Cl)O5)cc4)CC3)cc2)c1=O (stereo partly specified) [Oriconazole]
pIC50: 6.70
